The target of experiment [1] is Adenosine receptors; A1 & A3 (Homo sapiens) (UniProt P30542+P0DMS8). The experiment can be described thus: Ratio of binding affinity of human A1 receptor to that of human A3 receptor. In kind it is protein assay. The method in brief:
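Ki ratio from displacement in CHO membranes, 6–8 concentrations, n=3-6, filtration counting. A1: 1 nM [3H]DPCPX, 50 μg protein, 120 min at 25 °C, nonspecific with 10 μM CHA. A3: 1 nM [3H]MRE3008-F20, 50 μg protein, Tris/10 mM MgCl2 pH 7.4, 120 min at 4 °C, nonspecific with 1 μM MRE3008-F20.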

Experiment [2] concerns the target T1, Adenosine receptor A3 (Homo sapiens) (UniProt P0DMS8).
T1 sequence (whole entry): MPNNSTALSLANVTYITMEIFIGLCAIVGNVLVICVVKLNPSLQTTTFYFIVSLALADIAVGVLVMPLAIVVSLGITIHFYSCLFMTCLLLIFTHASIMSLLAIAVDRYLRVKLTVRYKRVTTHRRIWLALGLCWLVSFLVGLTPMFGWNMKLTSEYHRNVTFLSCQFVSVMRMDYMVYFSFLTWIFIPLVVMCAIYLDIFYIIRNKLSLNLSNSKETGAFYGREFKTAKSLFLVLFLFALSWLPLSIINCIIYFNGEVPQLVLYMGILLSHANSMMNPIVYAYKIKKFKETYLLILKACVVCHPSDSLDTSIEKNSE
The following applies: CHO, 1 uM.

Experiment [3] addresses T2, Adenosine receptor A2a (Homo sapiens, UniProt P29274). The experiment can be described thus: Displacement of [3H]-SCH- 58261 from human adenosine A2A receptor expressed in CHO cells; range 85-164. In kind it is cell-based. The method in brief:
(§1)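 Membranes from CHO cells stably expressing human A2A receptor, grown in DMEM/F12 without nucleosides, resuspended in 50 mM Tris HCl, 10 mM MgCl2, pH 7.4; 50 μg protein/assay. Competition with [3H]SCH 58261 at 6–8 or more compound concentrations, 60 min at 25 °C; nonspecific binding with 50 μM NECA. Filtration on GF/B filters, scintillation counting; n=3-6.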

Experiment [4] addresses T3, Adenosine receptor A3 (Homo sapiens, UniProt P0DMS8).
T3 sequence (P0DMS8 whole entry): T1 sequence (whole entry)
The experiment is described as follows: Displacement of [3H]MRE3008-F20 from human adenosine A3 receptor expressed in CHO cells; range 33-48. In kind it is cell-based.

Experiment [5] has as its target Adenosine receptors; A2b & A3 (Homo sapiens) (UniProt P29275+P0DMS8). The experiment can be described thus: Ratio of binding affinity of human A2B receptor to that of human A3 receptor. In kind it is protein assay. In short, it runs like this:
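Ki ratio, n=3-6, 6–8 concentrations. A2B in HEK-293 membranes (20 μg): 40 nM [3H]DPCPX, 50 mM Tris HCl, 10 mM MgCl2, 1 mM EDTA, 0.1 mM benzamidine pH 7.4, 2 IU/mL adenosine deaminase, 60 min at 25 °C, nonspecific with 100 μM NECA. A3 in CHO membranes (50 μg): 1 nM [3H]MRE3008-F20, 120 min at 4 °C.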

The target of experiment [6] is T4, Adenosine receptor A1 (Homo sapiens, UniProt P30542).
T4 sequence (P30542 whole entry): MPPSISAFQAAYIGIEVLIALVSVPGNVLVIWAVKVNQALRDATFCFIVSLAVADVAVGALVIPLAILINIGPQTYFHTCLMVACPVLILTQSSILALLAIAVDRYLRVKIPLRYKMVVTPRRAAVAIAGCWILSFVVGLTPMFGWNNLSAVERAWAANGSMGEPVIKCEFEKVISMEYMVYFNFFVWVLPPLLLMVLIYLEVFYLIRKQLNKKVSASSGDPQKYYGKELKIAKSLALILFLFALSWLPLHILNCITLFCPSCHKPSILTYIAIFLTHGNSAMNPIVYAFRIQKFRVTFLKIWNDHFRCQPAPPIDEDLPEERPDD
The experiment can be described thus: Displacement of [3H]DPCPX from human adenosine A1 receptor expressed in CHO cells; range 83-120. In kind it is cell-based.

In experiment [7] the target is T5, Adenosine receptor A2b (Homo sapiens, UniProt P29275).
T5 sequence (P29275 whole entry): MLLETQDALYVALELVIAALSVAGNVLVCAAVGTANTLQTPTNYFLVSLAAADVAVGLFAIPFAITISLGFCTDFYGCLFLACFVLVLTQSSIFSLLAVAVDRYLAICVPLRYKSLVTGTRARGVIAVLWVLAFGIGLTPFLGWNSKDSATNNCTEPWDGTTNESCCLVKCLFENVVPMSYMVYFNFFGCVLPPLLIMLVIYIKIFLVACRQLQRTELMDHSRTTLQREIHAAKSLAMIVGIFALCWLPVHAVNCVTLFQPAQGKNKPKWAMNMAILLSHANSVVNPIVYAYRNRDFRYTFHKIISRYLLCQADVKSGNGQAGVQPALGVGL
The experiment can be described thus: Displacement of [3H]DPCPX from Adenosine A2b receptor expressed in […]; range 55-68. In kind it is cell-based. The method in brief:
(§2)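 Human recombinant A2B receptor was expressed in HEK-293 cell membranes (20 μg protein). Incubated with 40 nM [3H]DPCPX in 50 mM Tris HCl, 10 mM MgCl2, 1 mM EDTA, 0.1 mM benzamidine, pH 7.4, with 2 IU/mL adenosine deaminase, at least 6–8 test concentrations, 60 min, 25 °C. Nonspecific binding was taken with 100 μM NECA; n=3-6.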

For experiment [8], the target named is T3, Adenosine receptor A3. The experiment can be described thus: Inhibition of cAMP accumulation in CHO cells expressing human adenosine A3 receptor; range 2.9-6.0. In kind it is functional, cell-based. (In general: Cyclic AMP is a second messenger, typically raised through Gs and lowered through Gi signalling.)
For experiment [9], the target named is T4, Adenosine receptor A1. The experiment can be described thus: Displacement of [3H]DPCPX from human adenosine A1 receptor expressed in CHO cells; range 269-326. In kind it is cell-based.
Experiment [10] deals with T3, Adenosine receptor A3. The experiment can be described thus: Displacement of [3H]MRE3008-F20 from human adenosine A3 receptor expressed in CHO cells; range 0.27-0.34. In kind it is cell-based.
Experiment [11] addresses T2, Adenosine receptor A2a. The experiment is described as follows: Displacement of [3H]-SCH- 58261 from human adenosine A2A receptor expressed in CHO cells; range 65-92. In kind it is cell-based. The method in brief:
as §1
(In general: Displacement assays read how much labelled ligand stays bound in the presence of the test substance.)

Experiment [12] deals with T1, Adenosine receptor A3 (Homo sapiens). To be noted: CHO, 1 uM. This is another data set of the same source.
In experiment [13] the target is T5, Adenosine receptor A2b. The experiment is described as follows: Displacement of [3H]DPCPX from Adenosine A2b receptor expressed in […]; range 260-352. In kind it is cell-based.
Experiment [14] concerns the target T3, Adenosine receptor A3. The experiment can be described thus: Displacement of [3H]MRE3008-F20 from human adenosine A3 receptor expressed in CHO cells; range 691-952. In kind it is cell-based.
Experiment [15] addresses T5, Adenosine receptor A2b. The experiment can be described thus: Displacement of [3H]-DPCPX from Adenosine A2b receptor expressed in CHO cells; range 8-18. In kind it is cell-based. The following applies: in the assay text read “HEK-293 cells” for “CHO cells”. The method in brief: as §2
For experiment [16], the target named is T2, Adenosine receptor A2a. The experiment is described as follows: Displacement of [3H]-SCH- 58261 from human adenosine A2A receptor expressed in CHO cells; range 0.65-1.06. In kind it is cell-based. In short, it runs like this:
as §1

Experiment [17] deals with T1, Adenosine receptor A3 (Homo sapiens). The experiment can be described thus: Percentage of blockade by 1 uM of the inhibition by 100 nM IB-MECA-inhibited cAMP accumulation in CHO cells expressing human adenosine A3 receptor. In kind it is functional, cell-based. The method in brief: (§3)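 CHO cells stably expressing human A3 receptor; membranes in 50 mM Tris HCl, 10 mM MgCl2, 1 mM EDTA pH 7.4 with 5 μM GTP, 0.5 mM […] and 2.0 IU/mL adenosine deaminase. Preincubated 10 min at 37 °C, then IB-MECA (100 nM) and/or antagonist with 1 mM ATP and 10 μM forskolin for 10 min. Boiled 2 min. cAMP read by [3H]cAMP competition with adrenal binding protein.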

For experiment [18], the target named is T4, Adenosine receptor A1. The experiment can be described thus: Displacement of [3H]DPCPX from human adenosine A1 receptor expressed in CHO cells; range 4.72-6.23. In kind it is cell-based.
Experiment [19] has as its target T2, Adenosine receptor A2a. The experiment can be described thus: Displacement of [3H]-SCH- 58261 from human adenosine A2A receptor expressed in CHO cells; range 2.40-3.55. In kind it is cell-based.
For experiment [20], the target named is T3, Adenosine receptor A3. The experiment is described as follows: biochemical.
In experiment [21] the target is T4, Adenosine receptor A1. The experiment is described as follows: Displacement of [3H]DPCPX from human adenosine A1 receptor expressed in CHO cells; range 81-127. In kind it is cell-based.
Experiment [22] addresses T5, Adenosine receptor A2b. The experiment is described as follows: Displacement of [3H]DPCPX from Adenosine A2b receptor expressed in HEK-293 cells; range 81-101.
Experiment [23] deals with T1, Adenosine receptor A3 (Homo sapiens). The experiment can be described thus: Percent reversal of 100 nM IB-MECA-inhibited cAMP accumulation in CHO cells expressing human adenosine A3 receptor at 1 uM; range 92-102. In kind it is functional, cell-based. In short, it runs like this:
as §3

Experiment [24] addresses T3, Adenosine receptor A3. The experiment is described as follows: Inhibition of cAMP accumulation in CHO cells expressing human adenosine A3 receptor; range 1.1-3.8. In kind it is functional, cell-based.
In experiment [25] the target is T2, Adenosine receptor A2a. The experiment is described as follows: biochemical.
The target in experiment [26] is T4, Adenosine receptor A1. The experiment can be described thus: Displacement of [3H]DPCPX from human adenosine A1 receptor expressed in CHO cells; range 6.5-8.7. In kind it is cell-based.
In experiment [27] the target is T5, Adenosine receptor A2b. The experiment can be described thus: Displacement of [3H]DPCPX from Adenosine A2b receptor expressed in […]; range 19-27. In kind it is cell-based.

The values below come from ChEMBL document CHEMBL1133118 (J Med Chem, 2000).

T2 sequence (P29274 whole entry): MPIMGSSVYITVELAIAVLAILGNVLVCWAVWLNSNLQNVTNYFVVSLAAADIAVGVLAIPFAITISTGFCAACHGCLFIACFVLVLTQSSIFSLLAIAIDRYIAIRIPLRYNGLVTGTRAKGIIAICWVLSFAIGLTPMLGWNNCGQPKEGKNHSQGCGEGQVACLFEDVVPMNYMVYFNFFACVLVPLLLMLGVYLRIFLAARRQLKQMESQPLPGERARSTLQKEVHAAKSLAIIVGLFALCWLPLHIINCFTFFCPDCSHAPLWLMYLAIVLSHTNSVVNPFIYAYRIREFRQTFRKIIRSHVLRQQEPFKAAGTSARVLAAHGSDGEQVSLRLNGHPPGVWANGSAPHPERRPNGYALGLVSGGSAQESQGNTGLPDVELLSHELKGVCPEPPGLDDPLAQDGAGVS

With `CC(C)CCn1cc2c(nc(NC(=O)Nc3cccc(Cl)c3)n3nc(-c4ccco4)nc23)n1`, the values for the Ratio in experiment [1] and in experiment [5] were 2.5 and 1.5, respectively. In [2], this compound gave an inhibition of 45%. In addition, the Ki at Adenosine receptor A2a [3] was 115 nM; at Adenosine receptor A3 [4], 40 nM; on Adenosine receptor A1 [6] it was 100 nM; on Adenosine receptor A2b [7], 61 nM.
For the compound `CCCCn1cc2c(nc(NC(=O)Nc3ccc(OC)cc3)n3nc(-c4ccco4)nc23)n1`, the Ratio in experiment [1] was 925; in experiment [5] it was 946. The compound also showed an IC50 against Adenosine receptor A3 [8] of 4.1 nM. The Ki is 296 nM on Adenosine receptor A1 [9], 0.32 nM at Adenosine receptor A3 [10], 80 nM at Adenosine receptor A2a [11] and 303 nM on Adenosine receptor A2b [13]. In addition, in experiment [12], the inhibition turned out to be 93%.
Consider `CC(C)=CCn1cc2c(nc(N)n3nc(-c4ccco4)nc23)n1`, for which the Ratio was 0.006 in [1] and 0.014 in experiment [5]. The Ki on Adenosine receptor A3 [14] was determined as 811 nM; on Adenosine receptor A2b [15] it was 12 nM; at Adenosine receptor A2a [16], 0.8 nM; at Adenosine receptor A1 [18], 5.42 nM. This compound yielded an inhibition in experiment [17] of 12%.
On to `Cn1cc2c(nc(N)n3nc(-c4ccco4)nc23)n1`, for which the Ki at Adenosine receptor A2a [19] came to 2.8 nM; on Adenosine receptor A3 [20] it was 300 nM; at Adenosine receptor A1 [21], 101 nM; at Adenosine receptor A2b [22], 90 nM. In addition, the Ratio in experiment [1] is 0.33; in experiment [5] it was 0.3. The inhibition in experiment [17] came to 26%.
As for `COc1ccc(NC(=O)Nc2nc3ccc(Cl)cc3c3nc(-c4ccco4)nn23)cc1`, the Ratio in [1] came out at 43; in experiment [5] it was 158. In addition, in experiment [23], the inhibition was determined as 97%. Further, the midpoint of inhibition against Adenosine receptor A3 [24], the IC50, lay at 2 nM. Moreover, the figures for the Ki at Adenosine receptor A2a [25], at Adenosine receptor A1 [26] and on Adenosine receptor A2b [27] were 9.4 nM, 7.6 nM and 22 nM, respectively.

The term inhibition denotes the share of the control response that was lost under treatment. Broadly, the Ki is the equilibrium dissociation constant of an inhibitor or competing ligand from its target. High values mean lower affinity, low ones higher affinity. One may read the IC50 as the concentration needed to halve the response being measured.
